Experimental data from ChEMBL document CHEMBL3259717, “Synthetic calanolides with bactericidal activity against replicating and nonreplicating Mycobacterium tuberculosis” (J Med Chem, 2014).
≈ marks a conversion by molar mass, not a printed value.

What was measured:
[1] = tested on: Mycobacterium tuberculosis; assay: Antibacterial activity against replicating form of Mycobacterium tuberculosis MC2 6220 assessed as growth inhibition after 7 days by high-throughput screening assay; type: functional; conditions: MC2 6220, 168 h
Summary of the method: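 Attenuated Mtb mc26220 ΔpanCDΔlysA in 7H9 with glycerol, tyloxapol, OADC, casein amino acids, 240 μg/mL L-lysine, 24 μg/mL pantothenate. Mid-log cells diluted to OD580 0.01 in 384-well plates, compound in DMSO, 7 days at 37 °C, 20% O2, 5% CO2. OD580 read; MIC90 = 90% growth inhibition vs DMSO.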

[2] = tested on: Mycobacterium tuberculosis; assay: Antibacterial activity against non-replicating form of Mycobacterium tuberculosis MC2 6220 assessed as growth inhibition after 3 days by high-throughput screening assay; type: functional; conditions: MC2 6220, 72 h
Summary of the method: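 Log-phase mc26220 washed in PBS/tyloxapol, resuspended in Sauton's-based NR medium (butyrate, 0.5 mM NaNO2, pH 5.0) at OD580 0.1. Compound exposure 3 days at 37 °C, 1% O2, 5% CO2. Then R medium added (5-fold dilution), 7 days outgrowth at 20% O2. OD580 read; MIC90 = 90% inhibition vs DMSO.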

Compound | MIC90 [1] [µg/mL] | MIC90 [2] [µg/mL]
CCCc1cc(=O)oc2c1c(OCCN1CCOCC1)cc1oc([N+](=O)[O-])c(CO)c12 | 100 (≈ 231 µM) | 100 (≈ 231 µM)
Cc1c(Cc2ccccc2)c(=O)oc2c1c1c(c3oc([N+](=O)[O-])cc32)C=CC(C)(C)O1 | 2 (≈ 4.79 µM) | > 21
CCCc1cc(=O)oc2c1c(-c1ccc(F)cc1)cc1oc([N+](=O)[O-])cc12 | 0.7 (≈ 1.91 µM) | 18 (≈ 49 µM)
CCCc1cc(=O)oc2cc(OC)c3c(c12)OC(C)(C)C=C3 | > 15 | > 15
Cc1cc(=O)oc2cc(NC(=O)c3ccc([N+](=O)[O-])o3)c3c(c12)OC(C)(C)C=C3 | > 20 | > 20
CC1(C)C=Cc2c(c3c4c(c(=O)oc3c3cc([N+](=O)[O-])oc23)CCCC4)O1 | < 0.2 | 2 (≈ 5.44 µM)
CCCc1cc(=O)oc2cc(OC(=O)c3ccccc3)c3c(c12)OC(C)(C)C=C3 | > 20 | > 20
CCCc1cc(=O)oc2c3c(c4c(c12)OC(C)(C)C=C4)OC(O)C3=O (configuration not stated) | > 17 | 17 (≈ 49.7 µM)
CCCc1cc(=O)oc2cc(NCc3ccccc3)c3c(c12)OC(C)(C)C=C3 | 19 (≈ 50.6 µM) | > 19
CCCc1cc(=O)oc2c3c(c4cc([N+](=O)[O-])oc4c12)OC(C)CC3=O (configuration not stated) | > 50 | 6 (≈ 16.8 µM)
CCCc1cc(=O)oc2cc(NC(=O)c3cnccn3)c3c(c12)OC(C)(C)C=C3 | > 20 | > 20
CCCc1cc(=O)oc2c(C(=O)CC)c(N(C)C)c3c(c12)OC(C)(C)C=C3 | > 18 | > 18
CCCC1CC(=O)Oc2c1c1c(c3oc([N+](=O)[O-])cc23)C=CC(C)(C)O1 (configuration not stated) | > 18 | > 18
CCCc1cc(=O)oc2c(C(=O)CC)c(N3CCN(Cc4ccc(F)cc4)CC3)c3c(c12)OC(C)(C)C=C3 | > 26 | 26 (≈ 50.1 µM)
CCCc1cc(=O)oc2c(C(=O)CC)c(N3CCSCC3)c3c(c12)OC(C)(C)C=C3 | > 21 | > 21
CCCc1cc(=O)oc2cc(OCc3ccccc3)c3c(c12)OC(C)(C)C=C3 | > 19 | > 19

Compound | MIC90 [1] [µg/mL] | MIC90 [2] [µg/mL]
CCCc1cc(=O)oc2cc(NC(=O)c3ccccc3)c3c(c12)OC(C)(C)C=C3 | > 19 | > 19
CCCc1cc(=O)oc2cc(OC(C)=O)c3c(c12)OC(C)(C)C=C3 | > 16 | > 16
CCCc1cc(=O)oc2c(C(=O)CC)c(N3CCOCC3)c3c(c12)OC(C)(C)C=C3 | > 21 | > 21
CCCc1cc(=O)oc2c1c1c(c3occc32)C=CC(C)(C)O1 | > 100 | > 100
CC1(C)C=Cc2c(c3c(-c4ccccc4)cc(=O)oc3c3cc([N+](=O)[O-])oc23)O1 | 2 (≈ 5.14 µM) | 19 (≈ 48.8 µM)
CCCc1cc(=O)oc2cc(OCC(=O)NCCc3ccccc3)c3c(c12)OC(C)(C)C=C3 | > 22 | > 22
CCCc1cc(=O)oc2cc(OCC3CC3)c3c(c12)OC(C)(C)C=C3 | > 17 | > 17
CCCc1cc(=O)oc2cc(OC(=O)/C=C/c3ccccc3)c3c(c12)OC(C)(C)C=C3 | > 21 | > 21
CCCc1cc(=O)oc2c(C(=O)CC)c(N3CCN(c4ccc(OC)cc4)CC3)c3c(c12)OC(C)(C)C=C3 | > 26 | > 26
CCCc1cc(=O)oc2cc(OCCc3cccs3)c3c(c12)OC(C)(C)C=C3 | > 20 | > 20
CCCc1cc(=O)oc2c(C(=O)CC)c(N3CCN(c4ccccn4)CC3)c3c(c12)OC(C)(C)C=C3 | > 24 | > 24
CCCc1cc(=O)oc2cc(N3CCC(O)CC3)c3c(c12)OC(C)(C)C=C3 | > 18 | > 18
CCCc1cc(=O)oc2cc(N3CCSCC3)c3c(c12)OC(C)(C)C=C3 | > 19 | > 19
CCCc1cc(=O)oc2cc(NC(C)=O)c3c(c12)OC(C)(C)C=C3 | > 16 | > 16
CCCc1cc(=O)oc2c1c(O)cc1oc([N+](=O)[O-])cc12 | > 14 | > 14
